Columns and labels:
[1] = Effective permeability (Pe) across a hexadecane membrane (pH 6.8); format: ADME
In short: (§1)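 Passive permeation from donor to acceptor across a polycarbonate filter (3 µm pores, 9–10 µm thick) coated with hexadecane left after hexane evaporation. Donor held 50 µg/mL compound in buffer with 5% DMSO and 100 mM KCl; acceptor held buffer with 5% DMSO. Incubated 5 h at room temperature with light shaking. Acceptor UV absorbance read at 260–290 nm. Wells below 5 kΩ resistance discarded.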

[2] = % absorbed in human GI-tract; format: ADME, organism-based; conditions: in vivo, read-out: % absorbed
[3] = Partition coefficient (logD6.8); format: physicochemical; conditions: octanol/water, pH 6.8
[4] = Highest effective permeability across hexadecane membrane (pH 4-8); format: ADME; in short: as §1
[5] = Intrinsic permeability of the compound; format: ADME
In short: (§2)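 Derived from hexadecane-membrane Pe measured across a pH range, combined with aqueous pKa. Pe is corrected for ionization to give Pul. Pul is then corrected for the unstirred water layer by the Gutknecht–Tosteson relation to give the intrinsic permeability P0.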

[6] = Effective permeability corrected for ionization; format: ADME; in short: as §2
[7] = Partition coefficient (logP) (hexadecane); format: physicochemical; conditions: hexadecane/water
[8] = Intrinsic permeability measured with HDM assay; format: ADME; in short: as §2
[9] = Effective permeability measured with HDM assay; format: ADME; in short: as §1

Compound	Log Pe [1] [cm s-1]	Fa [2] [%]	logD ([3]; read-out: logD)	Log Pe [4] [cm s-1]	Log Po [5]	Log Pe,max [6]	logP [7]	logD [3]	Log Po [8]	Log Pe,max [9]
C[C@]12CC[C@H]3[C@@H](CCC4=CC(=O)CC[C@@]43C)[C@@H]1CC[C@@H]2O [TESTOSTERONE]	-3.5	100	3.9	-3.5						
CCN1CCCC1CNC(=O)c1cc(S(N)(=O)=O)ccc1OC (configuration not stated) [SULPIRIDE]	-4.6			-4.6						
O=C(O)CN(CCN(CC(=O)O)Cc1ccccc1O)Cc1ccccc1O	-5.1	5	-0.2	-5.1						
O=C(O)c1cc(/N=N/c2ccc(S(=O)(=O)Nc3ccccn3)cc2)ccc1O [SULFASALAZINE]	-4.9		-0.7	-4.9						
CN/C(=N/CCSCc1nc[nH]c1C)NC#N [CIMETIDINE]	-4	95	0.1	-4						
CN/C(=C/[N+](=O)[O-])NCCSCc1ccc(CN(C)C)o1 [RANITIDINE]	-4.6	50	-1.1	-4.5						
CN(Cc1cnc2nc(N)nc(N)c2n1)c1ccc(C(=O)N[C@@H](CCC(=O)O)C(=O)O)cc1 [METHOTREXATE]	-4.7	20	-3	-4.7						
CC(C(=O)O)c1cccc(C(=O)c2ccccc2)c1 (configuration not stated) [KETOPROFEN]					-2.7	-3.6				
N=C(N)N/N=C/c1c(Cl)cccc1Cl [GUANABENZ]	-5		0.9	-4.4	-4.6	-4.9	-1.6			
NS(=O)(=O)c1cc2c(cc1Cl)NCNS2(=O)=O [HYDROCHLOROTHIAZIDE]	-4.7	67		-4.2						
CC(C)(C)NCC(O)c1cc(O)cc(O)c1 (configuration not stated) [TERBUTALINE]	-4.1	70	-2	-4.1						
CC(=O)N(O)CCCCCNC(=O)CCC(=O)N(O)CCCCCNC(=O)CCC(=O)N(O)CCCCCN [DEFEROXAMINE]	-5.3	2	-3	-5.3						
O=C(O)Cc1ccccc1Nc1c(Cl)cccc1Cl [DICLOFENAC]					-1.3	-3.7				
CN(C)CCCN1c2ccccc2Sc2ccc(Cl)cc21 [CHLORPROMAZINE]	-3.7	100	2.9	-3.5	1.3	-3.6	4.7			
CC(CCc1ccccc1)NCC(O)c1ccc(O)c(C(N)=O)c1 (configuration not stated) [LABETALOL]	-4.2	90	0.5	-3.8						
O=C1NC(=O)C(c2ccccc2)(c2ccccc2)N1 [PHENYTOIN]	-4	90	2.2	-4	-3.6	-4.4	-0.3			

Compound	Log Pe [1] [cm s-1]	Fa [2] [%]	logD ([3]; read-out: logD)	Log Pe [4] [cm s-1]	Log Po [5]	Log Pe,max [6]	logP [7]	logD [3]	Log Po [8]	Log Pe,max [9]
CN1CCN(C2=Nc3cc(Cl)ccc3Nc3ccccc32)CC1 [CLOZAPINE]		100						3		
CC(C)NCC(O)COc1cccc2ccccc12 (configuration not stated) [PROPRANOLOL]	-4.4			-4						
CN1C(C(=O)Nc2ccccn2)=C(O)c2ccccc2S1(=O)=O [PIROXICAM]	-4		0.3	-3.3						
Cc1ccccc1N1C(=O)c2cc(S(N)(=O)=O)c(Cl)cc2NC1C (configuration not stated) [METOLAZONE]	-4.6		4.1	-4.6						
COCCc1ccc(OCC(O)CNC(C)C)cc1 (configuration not stated) [METOPROLOL]	-4.2		-0.8	-4.2	-2.8	-3.6	-0.4			
O=C(O)c1ccccc1O [SALICYLIC ACID]					-3.2	-3.4	-1			
Nc1nc2c(ncn2COCCO)c(=O)[nH]1 [ACYCLOVIR]	-4.8		-2	-4.8						
NC(=O)N1c2ccccc2C=Cc2ccccc21 [CARBAMAZEPINE]	-3.9		2.4	-3.9						
CC(=O)CC(c1ccccc1)c1c(O)c2ccccc2oc1=O (configuration not stated) [WARFARIN]	-3.8		0.6	-3.8	-2.3	-3.6	1			
CCCCC(=O)N(Cc1ccc(-c2ccccc2-c2nnn[nH]2)cc1)[C@H](C(=O)O)C(C)C		55	-1.6							
N=C(N)NC(=O)c1nc(Cl)c(N)nc1N [AMILORIDE]	-4.6	50	-2.1	-4.4						
C=CCc1ccccc1OCC(O)CNC(C)C (configuration not stated) [ALPRENOLOL]	-4		0.3	-4	-1.6	-3.6	1.3			
CC(C)(C)NC[C@H](O)COc1nsnc1N1CCOCC1 [TIMOLOL]	-4.4	72	-0.7	-4.2	-3.2	-3.6	-1			
CC(=O)[C@H]1CC[C@H]2[C@@H]3CCC4=CC(=O)CC[C@]4(C)[C@H]3CC[C@]12C [PROGESTERONE]	-3.8	91	4.3	-3.8						
NC(N)=Nc1nc(CSCCC(N)=NS(N)(=O)=O)cs1 [FAMOTIDINE]	-4.6	45	-0.8	-4.3						
CC(C)Cc1ccc(C(C)C(=O)O)cc1 (configuration not stated) [IBUPROFEN]					-0.9	-3.7	1.95		-0.9	-3.7

— ChEMBL document CHEMBL1134374, “High-throughput permeability pH profile and high-throughput alkane/water log P with artificial membranes” (J Med Chem, 2001)
